Assay results published in ChEMBL document CHEMBL2434875, “Novel nonsecosteroidal VDR agonists with phenyl-pyrrolyl pentane skeleton” (Eur J Med Chem, 2013).
One block for each compound: values may come before it. Calls of active or inactive are those of the source. No cut-off for these calls is given here.

Legend:
[1] = target: T1, Vitamin D3 receptor (Homo sapiens) (UniProt P11473); test: Agonist activity at VDR in human HL60 cells assessed as induction of cell differentiation at >50 uM after 96 hrs by NBT reduction assay; assay type: cell-based; conditions: HL-60
T1 sequence (whole entry): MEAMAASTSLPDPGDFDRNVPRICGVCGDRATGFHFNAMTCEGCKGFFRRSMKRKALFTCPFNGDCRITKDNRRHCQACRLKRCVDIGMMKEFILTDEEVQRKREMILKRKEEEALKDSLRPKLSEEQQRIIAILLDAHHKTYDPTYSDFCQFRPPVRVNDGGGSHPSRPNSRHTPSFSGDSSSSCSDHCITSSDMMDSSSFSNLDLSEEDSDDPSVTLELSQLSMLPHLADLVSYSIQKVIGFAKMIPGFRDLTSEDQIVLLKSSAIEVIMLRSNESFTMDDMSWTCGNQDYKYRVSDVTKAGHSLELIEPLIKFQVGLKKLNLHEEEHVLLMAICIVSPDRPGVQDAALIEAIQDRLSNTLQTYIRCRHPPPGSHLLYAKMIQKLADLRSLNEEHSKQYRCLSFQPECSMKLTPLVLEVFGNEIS

[2] = test system: MCF7; test: Cytotoxicity against human MCF7 cells at >50 uM after 48 hrs by MTT assay; assay type: functional, cell-based
How it was run: (§1)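 HaCaT or MCF-7 cells grown 48 h at 37 °C, 5% CO₂, no medium change. MTT (5 mg/mL) with DMEM added, 4 h. Medium replaced by DMSO to dissolve formazan, A570 read. IC50 from log-linear dose regression. Compounds above 85% efficacy rescreened for the final IC50. Triplicate experiments.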

[3] = test system: HaCaT; test: Cytotoxicity against human HaCaT cells after 48 hrs by MTT assay; assay type: functional, cell-based; how it was run: as §1
[4] = test system: MCF7; test: Cytotoxicity against human MCF7 cells after 48 hrs by MTT assay; assay type: functional, cell-based; conditions: MCF7, 48 h; how it was run: as §1
[5] = test system: Mus musculus; test: In vivo calcemic activity in ICR mouse assessed as serum calcium level at 10 mg/kg, sc administered for 7 days (reference value: 8.76 mg/dL); assay type: ADME, organism-based; parameters: dose 10 mg/kg, route subcutaneous; conditions: 168 h
[6] = test system: Mus musculus; test: In vivo calcemic activity in ICR mouse assessed as serum calcium level at 0.5 mg/kg, sc administered for 7 days (reference value: 8.76 mg/dL); assay type: ADME, organism-based; parameters: dose 0.5 mg/kg, route subcutaneous; conditions: 168 h
[7] = test system: Mus musculus; test: In vivo calcemic activity in ICR mouse assessed as serum calcium level at 30 mg/kg, sc administered for 7 days (reference value: 8.76 mg/dL); assay type: ADME, organism-based; parameters: dose 30 mg/kg, route subcutaneous; conditions: 168 h
[8] = test system: HaCaT; test: Cytotoxicity against human HaCaT cells at >50 uM after 48 hrs by MTT assay; assay type: functional, cell-based; how it was run: as §1
[9] = test system: Mus musculus; test: In vivo calcemic activity in ICR mouse assessed as serum calcium level at 5 ug/kg, sc administered for 7 days (reference value: 8.76 mg/dL); assay type: ADME, organism-based; conditions: 0.005 mg/kg, 168 h

SMILES: CCC(CC)(c1ccc(OCC(O)C(C)(C)C)c(C)c1)c1ccc(C(=O)N[C@@H](CC(=O)O)C(=O)O)n1C (stereo partly specified)
- Activity [1]: inactive

SMILES: CCC(CC)(c1ccc(OCC(O)C(C)(C)C)c(C)c1)c1ccc(C(=O)NCC(=O)O)n1C (stereo unspecified)
- growth inhibition (GI) [2]: inactive
- IC50 [3]: 9810 nM

SMILES: CCC(CC)(c1ccc(OCC(O)C(C)(C)C)c(C)c1)c1ccc(C(=O)NCCO)n1C (stereo unspecified)
- Activity [1]: inactive

SMILES: CCn1c(C(=O)NCCC(=O)O)ccc1C(CC)(CC)c1ccc(OCC(O)C(C)(C)C)c(C)c1 (stereo unspecified)
- growth inhibition (GI) [8]: inactive
- growth inhibition (GI) [2]: inactive

SMILES: CCn1c(C(=O)N[C@@H](CC(=O)O)C(=O)O)ccc1C(CC)(CC)c1ccc(OCC(=O)C(C)(C)C)c(C)c1
- Activity [1]: inactive

SMILES: CCC(CC)(c1ccc(OCC(O)C(C)(C)C)c(C)c1)c1ccc(C(=O)N[C@@H](C)CO)n1C (stereo partly specified)
- growth inhibition (GI) [2]: inactive
- IC50 [3]: 15700 nM

SMILES: CCn1c(C(=O)N[C@@H](C)C(=O)OC)ccc1C(CC)(CC)c1ccc(OCC(=O)C(C)(C)C)c(C)c1
- Activity [1]: inactive

SMILES: CCn1c(C(=O)NCC(=O)OC)ccc1C(CC)(CC)c1ccc(OCC(=O)C(C)(C)C)c(C)c1
- growth inhibition (GI) [8]: inactive
- growth inhibition (GI) [2]: inactive

SMILES: CCC(CC)(c1ccc(OCC(=O)C(C)(C)C)c(C)c1)c1ccc(C(=O)NCCC(=O)O)n1C
- Activity [1]: inactive

SMILES: CCC(CC)(c1ccc(OCC(=O)C(C)(C)C)c(C)c1)c1ccc(C(=O)NCCC(=O)OC)n1C
- growth inhibition (GI) [2]: inactive
- IC50 [3]: 28900 nM

SMILES: CCn1c(C(=O)N[C@@H](C)C(=O)O)ccc1C(CC)(CC)c1ccc(OCC(O)C(C)(C)C)c(C)c1 (stereo partly specified)
- IC50 [4]: 180 nM
- growth inhibition (GI) [8]: inactive

SMILES: CCC(CC)(c1ccc(OCC(O)C(C)(C)C)c(C)c1)c1ccc(C(=O)NCCCO)n1C (stereo unspecified)
- IC50 [4]: 16400 nM
- growth inhibition (GI) [8]: inactive

SMILES: CCC(CC)(c1ccc(OCC(O)C(C)(C)C)c(C)c1)c1ccc(C(=O)NCCC(=O)O)n1C (stereo unspecified)
- growth inhibition (GI) [8]: inactive
- growth inhibition (GI) [2]: inactive

SMILES: CCC(CC)(c1ccc(OCC(=O)C(C)(C)C)c(C)c1)c1ccc(C(=O)N[C@@H](C)C(=O)O)n1C
- growth inhibition (GI) [8]: inactive
- growth inhibition (GI) [2]: inactive

SMILES: CCC(CC)(c1ccc(OCC(=O)C(C)(C)C)c(C)c1)c1ccc(C(=O)NCC(=O)OC)n1C
- growth inhibition (GI) [8]: inactive
- growth inhibition (GI) [2]: inactive

SMILES: CCC(CC)(c1ccc(OCC(=O)C(C)(C)C)c(C)c1)c1ccc(C(=O)N[C@@H](CC(=O)O)C(=O)O)n1C
- IC50 [4]: 160 nM
- growth inhibition (GI) [8]: inactive

SMILES: CCn1c(C(=O)NCCC(=O)O)ccc1C(CC)(CC)c1ccc(OCC(=O)C(C)(C)C)c(C)c1
- Activity [1]: inactive

SMILES: CCn1c(C(=O)NCCO)ccc1C(CC)(CC)c1ccc(OCC(O)C(C)(C)C)c(C)c1 (stereo unspecified)
- IC50 [4]: 1810 nM
- IC50 [3]: 2080 nM

SMILES: CCC(CC)(c1ccc(OCC(O)C(C)(C)C)c(C)c1)c1ccc(C(=O)N[C@@H](C)C(=O)O)n1C (stereo partly specified)
- Activity [1]: inactive

SMILES: CCn1c(C(=O)N[C@H](CO)CCO)ccc1C(CC)(CC)c1ccc(OCC(O)C(C)(C)C)c(C)c1 (stereo partly specified)
- IC50 [4]: 300 nM
- IC50 [3]: 1250 nM

SMILES: CCn1c(C(=O)N[C@@H](CC(=O)OC)C(=O)OC)ccc1C(CC)(CC)c1ccc(OCC(=O)C(C)(C)C)c(C)c1
- Activity [1]: inactive

SMILES: CCn1c(C(=O)N[C@@H](CC(=O)O)C(=O)O)ccc1C(CC)(CC)c1ccc(OCC(O)C(C)(C)C)c(C)c1 (stereo partly specified)
- Activity [1]: inactive

The next lines start with results.

- Activity [1]: inactive
SMILES: CCn1c(C(=O)NCCCO)ccc1C(CC)(CC)c1ccc(OCC(O)C(C)(C)C)c(C)c1 (stereo unspecified)

- Activity [1]: inactive
SMILES: CCC(CC)(c1ccc(OCC(=O)C(C)(C)C)c(C)c1)c1ccc(C(=O)N[C@@H](C)C(=O)OC)n1C

- Activity [5]: 8.3 mg/dL
- Activity [6]: 8.09 mg/dL
- Activity [7]: 9.08 mg/dL
SMILES: CCn1c(C(=O)N[C@@H](C)CO)ccc1C(CC)(CC)c1ccc(OCC(O)C(C)(C)C)c(C)c1 (stereo partly specified)
- IC50 [4]: 307 nM
- IC50 [3]: 2060 nM

- Activity [1]: inactive
SMILES: CCn1c(C(=O)NCC(=O)O)ccc1C(CC)(CC)c1ccc(OCC(O)C(C)(C)C)c(C)c1 (stereo unspecified)

- Activity [1]: inactive
SMILES: CCn1c(C(=O)N[C@@H](C)C(=O)O)ccc1C(CC)(CC)c1ccc(OCC(=O)C(C)(C)C)c(C)c1

- Activity [9]: 12.14 mg/dL
SMILES: C=C1/C(=C\C=C2/CCC[C@]3(C)[C@@H]([C@H](C)CC[C@@H](O)C(C)C)CC[C@@H]23)C[C@@H](O)C[C@@H]1O [TACALCITOL]
- IC50 [4]: 57 nM
- IC50 [3]: 2070 nM

- Activity [5]: 9.29 mg/dL
- Activity [6]: 8.91 mg/dL
- Activity [7]: 8.94 mg/dL
SMILES: CCC(CC)(c1ccc(OCC(O)C(C)(C)C)c(C)c1)c1ccc(C(=O)N[C@H](CO)CCO)n1C (stereo partly specified)
- IC50 [4]: 7.83 nM
- IC50 [3]: 190 nM

- Activity [1]: inactive
SMILES: CCn1c(C(=O)NCC(=O)O)ccc1C(CC)(CC)c1ccc(OCC(=O)C(C)(C)C)c(C)c1

- Activity [1]: inactive
SMILES: CCn1c(C(=O)NCCC(=O)OC)ccc1C(CC)(CC)c1ccc(OCC(=O)C(C)(C)C)c(C)c1

- Activity [1]: inactive
SMILES: CCC(CC)(c1ccc(OCC(=O)C(C)(C)C)c(C)c1)c1ccc(C(=O)NCC(=O)O)n1C

- Activity [1]: inactive
SMILES: CCC(CC)(c1ccc(OCC(=O)C(C)(C)C)c(C)c1)c1ccc(C(=O)N[C@@H](CC(=O)OC)C(=O)OC)n1C
